Results taken from ChEMBL document CHEMBL1139010, “Synthesis and SAR studies of 2-oxoquinoline derivatives as CB2 receptor inverse agonists” (J Med Chem, 2006).

Tests used:
Cannabinoid receptor 2 [1] = target: T1, Cannabinoid receptor 2 (Homo sapiens, UniProt P34972); test: Inhibition of [35S]GTP-gamma-S binding to human CB2 receptor expressed in CHO cells relative to SR-144528; assay type: functional, cell-based
Summary of the method: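 Membranes from CHO cells stably expressing hCB2 (Bmax 20.4 pmol/mg; cultured with 100 µg/mL G-418). Each incubation held 5 µg protein in 55 mM Tris-HCl pH 7.4 with 1.1 mM EDTA, 100 mM NaCl, 5 mM MgCl₂, 0.5% BSA, 11 µM GDP and about 150 pM [³⁵S]GTPγS. Ligands were added in 1% ethanol or 0.5% DMSO (final). Inhibition of basal binding was expressed against 1 µM SR144528 (Imax). At least three experiments were run in duplicate, reported as mean and SEM.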

Cannabinoid receptor 2 [2] = target: T1, Cannabinoid receptor 2; test: Inhibition of [35S]GTP-gamma-S binding to human CB2 receptor expressed in CHO cells; assay type: functional, cell-based
[3] = target: Cannabinoid receptor 1 (Rattus norvegicus) (UniProt P20272); test: […] activity at HU210-induced CB1 receptor in rat cerebellar membrane at 10 uM; assay type: functional, cell membranes; conditions: Cerebellum
Sequence of Cannabinoid receptor 1 (Rattus norvegicus) (P20272 whole entry): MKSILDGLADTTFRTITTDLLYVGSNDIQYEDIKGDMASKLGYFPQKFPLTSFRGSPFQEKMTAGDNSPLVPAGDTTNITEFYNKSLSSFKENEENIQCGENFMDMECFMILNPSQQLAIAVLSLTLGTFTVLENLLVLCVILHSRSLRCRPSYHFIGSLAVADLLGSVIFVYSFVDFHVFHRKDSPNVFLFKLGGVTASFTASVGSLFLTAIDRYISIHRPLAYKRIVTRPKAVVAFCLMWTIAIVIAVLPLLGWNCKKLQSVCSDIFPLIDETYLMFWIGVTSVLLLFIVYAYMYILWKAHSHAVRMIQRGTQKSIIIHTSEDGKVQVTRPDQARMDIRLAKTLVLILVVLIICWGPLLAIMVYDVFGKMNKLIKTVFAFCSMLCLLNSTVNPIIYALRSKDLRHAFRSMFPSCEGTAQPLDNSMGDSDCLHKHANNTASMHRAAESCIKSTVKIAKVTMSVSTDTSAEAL
Summary of the method: (§1)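 [³⁵S]GTPγS binding in rat cerebellar membranes, measuring block of the CB1 response to 10 nM HU-210 by ligand at 1 µM and 10 µM. Ligand alone was also tested at 10 µM for agonism. Values are means of at least three independent experiments run in duplicate, with SEM as the variability.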

[4] = target: Cannabinoid receptor 1 (Rattus norvegicus) (UniProt P20272); test: […] activity at HU210-induced CB1 receptor in rat cerebellar membrane at 1 uM; assay type: functional, cell membranes; conditions: Cerebellum; summary of the method: as §1

T1 sequence (P34972 whole entry): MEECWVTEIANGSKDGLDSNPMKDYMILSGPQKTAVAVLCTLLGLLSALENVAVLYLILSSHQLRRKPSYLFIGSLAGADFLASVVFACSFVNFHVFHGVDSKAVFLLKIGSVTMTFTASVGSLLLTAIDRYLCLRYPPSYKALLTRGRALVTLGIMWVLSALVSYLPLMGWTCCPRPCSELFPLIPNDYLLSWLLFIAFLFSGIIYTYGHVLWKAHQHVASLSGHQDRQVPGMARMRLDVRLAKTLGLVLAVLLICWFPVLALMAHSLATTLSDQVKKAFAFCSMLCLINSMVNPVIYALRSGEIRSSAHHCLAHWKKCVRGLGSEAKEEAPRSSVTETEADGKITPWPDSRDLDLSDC

SMILES | Imax (Cannabinoid receptor 2 [1]) | IC50 (Cannabinoid receptor 2 [2]) | Activity [3] | Activity [4]
CCCCCOc1c(OC)ccc2cc(C(=O)NCCc3c[nH]c4ccccc34)c(O)nc12 | 79% | 25.1 nM | 72% | 94%
CCCCCOc1c(OC)ccc2cc(C(=O)NCCc3ccccc3)c(=O)[nH]c12 | 76% | 0.631 nM | 61% | 87%
CCCCCOc1c(OC)ccc2cc(C(=O)Nc3ccccc3N)c(=O)[nH]c12 |  | 12.6 nM |  | 
Cc1ccc(Cn2nc(C(=O)NC3C4(C)CCC(C4)C3(C)C)cc2-c2ccc(Cl)c(C)c2)cc1 (centres undefined) | 100% |  | 53% | 77%
CCCCCOc1c(OC)ccc2cc(NC(=O)Cc3ccc4c(c3)OCO4)c(O)nc12 | 60% |  | 75% | 93%
CCCCCOc1c(OC)ccc2cc(C(=O)NCCc3ccc(O)c(O)c3)c(O)nc12 | 93% | 398 nM | 63% | 93%
CCCCCOc1c(OC)ccc2cc(C(=O)NCCc3ccc([N+](=O)[O-])cc3)c(O)nc12 | 61% |  | 65% | 87%
CCCCCOc1c(OC)ccc2cc(C(=O)NCCc3ccc([N+](=O)[O-])cc3)c(=O)[nH]c12 |  | 100 nM |  | 
CCCCCOc1c(OC)ccc2cc(C(=O)NCCc3ccc(N)cc3)c(O)nc12 | 97% |  | 74% | 91%
CCCCCOc1c(OC)ccc2cc(C(=O)NCCc3ccc(O)cc3)c(O)nc12 | 90% |  | 68% | 92%
CCCCCOc1c(OC)ccc2cc(C(=O)NCCc3ccc(N)cc3)c(=O)[nH]c12 |  | 3.16 nM |  | 
CCCCCOc1c(OC)ccc2cc(C(=O)NCc3ccc(O)c(O)c3)c(=O)[nH]c12 |  | 3980 nM |  | 
CCCCCOc1c(OC)ccc2cc(C(=O)NCCc3ccc(Cl)cc3)c(=O)[nH]c12 | 104% | 5.01 nM | 64% | 95%
CCCCCOc1c(OC)ccc2cc(C(=O)NCCc3ccc(O)cc3)c(=O)[nH]c12 |  | 10 nM |  | 
CCCCCOc1c(OC)ccc2cc(C(=O)NCCCc3ccccc3)c(=O)[nH]c12 | 82% | 0.794 nM | 59% | 98%
CCCCCOc1c(OC)ccc2cc(NC(=O)Cc3ccc4c(c3)OCO4)c(=O)[nH]c12 |  | 20 nM |  | 
CCCCCOc1c(OC)ccc2cc(C(=O)Nc3ccccc3N)c(O)nc12 | 82% |  | 82% | 87%
CCCCCOc1c(OC)ccc2cc(C(=O)NCc3ccc4c(c3)OCO4)c(=O)[nH]c12 | 80% |  | 78% | 94%
CCCCCOc1c(OC)ccc2cc(C(=O)NCc3ccccc3)c(O)nc12 | 75% | 63.1 nM | 79% | 94%
CCCCCOc1c(OC)ccc2cc(C(=O)NCc3ccc(O)c(O)c3)c(O)nc12 | 124% |  | 85% | 93%
